The source of these data is ChEMBL document CHEMBL1148668, “The identification of pyrimidine-diazabicyclo[3.3.0]octane derivatives as 5-HT2C receptor agonists” (Bioorg Med Chem Lett, 2006).

Active and inactive are the calls of the source. The calls are words filed in the database; no cut-off is given here.

Data set [1] is described as follows: Brain to plasma AUC ratio in rat at 1.2 mg/kg, iv. The format is ADME, organism-based. Set-up: dose 1.2 mg/kg, route intravenous. To be noted: brain and plasma, read-out: Ratio AUC. The essentials:
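Brain exposure was taken from cortex tissue. The ratio is AUC in cortex divided by AUC in plasma, after a single intravenous dose in rat.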

A short description of data set [2]: Clearance in rat at 1.2 mg/kg, iv. Details: dose 1.2 mg/kg, route intravenous. Format: ADME, organism-based. To be noted: in vivo.
Data set [3] is described as follows: Half life in rat at 1.2 mg/kg, iv. Format: ADME, organism-based. Details: dose 1.2 mg/kg, route intravenous. To be noted: in vivo.
A short description of data set [4]: Oral bioavailability in rat at 10.6 mg/kg, po. The format is ADME, organism-based. To be noted: in vivo.
Data set [5] concerns Rattus norvegicus. As to the kind of experiment: Reduction in food consumption in Sprague-Dawley rat at 20 mg/kg, ip after 4 hrs. Set-up: dose 20 mg/kg. Format: functional, organism-based. The essentials: (§1)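 Male Sprague–Dawley rats, n = 10/group, were given vehicle, fenfluramine (positive control) or test compound intraperitoneally about 30 min before onset of the 12 h dark cycle. This was a 24 h acute feeding study, with food consumption recorded at 4 and 24 h.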

Data set [6] relates to Rattus norvegicus. As to the kind of experiment: Reduction in food consumption in Sprague-Dawley rat at 20 mg/kg, ip after 24 hrs. The format is functional, organism-based. Details: dose 20 mg/kg. The essentials: as §1
The test system of data set [7] is Rattus norvegicus. The data set is described as follows: Reduction in food consumption in ip dosed Sprague-Dawley rat. The format is functional, organism-based. The essentials:
as §1

Data set [8] addresses T1, 5-hydroxytryptamine receptor 2C (Homo sapiens, UniProt P28335).
T1 sequence (P28335 whole entry): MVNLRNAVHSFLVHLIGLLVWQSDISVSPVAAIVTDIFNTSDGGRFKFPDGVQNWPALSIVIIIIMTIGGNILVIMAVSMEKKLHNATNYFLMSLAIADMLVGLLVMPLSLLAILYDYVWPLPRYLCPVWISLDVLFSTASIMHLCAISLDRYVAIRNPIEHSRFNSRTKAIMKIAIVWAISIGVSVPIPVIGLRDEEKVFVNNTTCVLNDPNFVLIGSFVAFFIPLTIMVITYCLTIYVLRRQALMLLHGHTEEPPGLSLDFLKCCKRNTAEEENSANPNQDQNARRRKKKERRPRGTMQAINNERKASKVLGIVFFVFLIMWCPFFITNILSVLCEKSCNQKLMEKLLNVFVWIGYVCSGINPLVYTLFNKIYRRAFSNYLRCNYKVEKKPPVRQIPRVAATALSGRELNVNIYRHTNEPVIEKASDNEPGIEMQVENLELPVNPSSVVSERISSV
As to the kind of experiment: Induction of 5HT2C receptor mediated increase in intracellular calcium concentration in HEK293 cells. The format is functional, cell-based. The essentials: (§2)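 Recombinant cell lines stably expressed the respective 5-HT2 receptor subtype. Agonist-induced rises in intracellular calcium were read with a fluorescence-based assay.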

Data set [9] has as its target 5-hydroxytryptamine receptor 2B (Homo sapiens, UniProt P41595). The data set is described as follows: Induction of 5HT2B receptor mediated increase in intracellular calcium concentration in CHO cells. The format is functional, cell-based. The essentials:
as §2

For data set [10], the target named is 5-hydroxytryptamine receptor 2A (Homo sapiens, UniProt P28223). The data set is described as follows: Induction of 5HT2A receptor mediated increase in intracellular calcium concentration in CHO cells. Format: functional, cell-based. The essentials: as §2
Sequence of 5-hydroxytryptamine receptor 2A (P28223 whole entry): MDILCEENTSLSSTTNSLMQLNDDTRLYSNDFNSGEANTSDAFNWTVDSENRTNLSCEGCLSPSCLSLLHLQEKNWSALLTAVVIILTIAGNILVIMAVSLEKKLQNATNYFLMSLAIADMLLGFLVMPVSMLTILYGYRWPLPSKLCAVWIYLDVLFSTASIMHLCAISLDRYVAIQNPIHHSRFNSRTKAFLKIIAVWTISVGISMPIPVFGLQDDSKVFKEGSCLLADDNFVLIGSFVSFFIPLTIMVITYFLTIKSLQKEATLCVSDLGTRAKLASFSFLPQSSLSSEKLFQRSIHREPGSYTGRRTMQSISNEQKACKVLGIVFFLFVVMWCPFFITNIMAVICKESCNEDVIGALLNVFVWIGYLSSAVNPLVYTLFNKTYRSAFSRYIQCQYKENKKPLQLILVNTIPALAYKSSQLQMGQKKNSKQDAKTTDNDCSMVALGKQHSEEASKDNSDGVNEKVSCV
For orientation: Calcium assays in cells follow changes in intracellular calcium, usually with a dye or a luminescent sensor.

Sequence of 5-hydroxytryptamine receptor 2B (P41595 whole entry): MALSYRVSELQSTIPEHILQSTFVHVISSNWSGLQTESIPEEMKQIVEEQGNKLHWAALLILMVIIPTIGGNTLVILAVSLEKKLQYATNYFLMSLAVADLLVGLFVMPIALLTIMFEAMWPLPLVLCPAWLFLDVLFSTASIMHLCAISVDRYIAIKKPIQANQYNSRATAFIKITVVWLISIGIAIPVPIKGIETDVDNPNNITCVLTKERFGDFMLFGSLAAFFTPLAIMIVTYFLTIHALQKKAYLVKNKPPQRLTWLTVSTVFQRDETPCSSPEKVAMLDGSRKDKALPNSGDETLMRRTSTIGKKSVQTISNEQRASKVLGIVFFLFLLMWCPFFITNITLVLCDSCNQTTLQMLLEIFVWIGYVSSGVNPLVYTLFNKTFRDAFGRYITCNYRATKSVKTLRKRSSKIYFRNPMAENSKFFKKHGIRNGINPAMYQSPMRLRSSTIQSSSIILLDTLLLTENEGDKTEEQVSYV

In the case of `FC(F)(F)c1ccnc(N2CC[C@H]3CNC[C@H]32)n1`, in [1], the Kp worked out at 14.5. The clearance (usually the volume of plasma or blood freed of the substance per unit of time) in data set [2] is 6.71 mL/min/kg. In addition, the half-life (as a rule, how long it takes for the measured level to halve) in [3] was 1.1 h. In addition, in data set [4], the bioavailability (commonly the share of a dose that reaches the circulation, judged against a reference dose that is usually intravenous) was 6%. Besides, the result in data set [5] and in data set [6] was Active. In addition, the Activity entry in data set [7] was “Dose-dependent effect”. Besides, the EC50 – broadly, the concentration giving half of the maximal effect – in data set [8] was 23 nM; in data set [9], 62 nM; in data set [10], 116 nM.
As for `FC(F)(F)c1ccnc(N2CC[C@@H]3CNC[C@@H]32)n1`, the EC50 in [8] was 519 nM.
As to `Fc1cccc(N2CC[C@H]3CNC[C@H]32)c1`, the EC50 was found to be 319 nM in data set [8], 108 nM in data set [9] and 1120 nM in [10].
On to `Fc1ccc(F)c(-c2ccnc(N3CC[C@H]4CNC[C@H]43)n2)c1`, for which, in data set [8], the EC50 was above 1000 nM.
As for `C[C@H]1C[C@H]2CNC[C@H]2N1c1nccc(C(F)(F)F)n1`, the EC50 was 22 nM in data set [8], 151 nM in data set [9] and 40 nM in data set [10].
For `C[C@@H]1C[C@H]2CNC[C@H]2N1c1nccc(C(F)(F)F)n1` the same measures were 57 nM, 48 nM and 25 nM.
For `FC(F)(F)c1ccnc(N2CCC3CNCC32)n1` (racemic) the same measures were 180 nM, 320 nM and 220 nM.
On the same counts, the results for `FC(F)(F)c1cccc(N2CC[C@H]3CNC[C@H]32)c1` are 103 nM, 65 nM and 168 nM.
In the case of `FC(F)(F)c1cccc([C@H]2CC[C@H]3CNC[C@H]32)c1`, the EC50 in data set [8] is 420 nM; in data set [9], 187 nM; in [10], 1080 nM.
On the same counts, the results for `Clc1cccc(N2CC[C@H]3CNC[C@H]32)c1` are 503 nM, 59 nM and 416 nM.
Regarding `Clc1ccc(Cl)c(-c2ccnc(N3CC[C@H]4CNC[C@H]43)n2)c1`, the EC50 in data set [8] was above 1000 nM.
On the same count and under the same terms, in the case of `Fc1ccc(F)c(-c2ccnc(N3C[C@@H]4CCN[C@@H]4C3)n2)c1` it was above 20000 nM.
Still for that read-out and setting: the value for `Clc1ccc(Cl)c(-c2ccnc(N3C[C@@H]4CCN[C@@H]4C3)n2)c1` was above 20000 nM.
`FC(F)(F)c1ccnc(N2C[C@@H]3CCN[C@@H]3C2)n1`: in [8], the EC50 was above 20000 nM.
